How the values were obtained:
[1] = molecular target: T1, Alpha amylase (Homo sapiens, UniProt P0DUB6); assay: Inhibition of alpha-amylase (unknown origin) using starch as substrate preincubated for 10 mins followed by substrate addition and measured after 10 mins by dinitrosalicylic acid reagent based assay
T1 sequence (P0DUB6 whole entry): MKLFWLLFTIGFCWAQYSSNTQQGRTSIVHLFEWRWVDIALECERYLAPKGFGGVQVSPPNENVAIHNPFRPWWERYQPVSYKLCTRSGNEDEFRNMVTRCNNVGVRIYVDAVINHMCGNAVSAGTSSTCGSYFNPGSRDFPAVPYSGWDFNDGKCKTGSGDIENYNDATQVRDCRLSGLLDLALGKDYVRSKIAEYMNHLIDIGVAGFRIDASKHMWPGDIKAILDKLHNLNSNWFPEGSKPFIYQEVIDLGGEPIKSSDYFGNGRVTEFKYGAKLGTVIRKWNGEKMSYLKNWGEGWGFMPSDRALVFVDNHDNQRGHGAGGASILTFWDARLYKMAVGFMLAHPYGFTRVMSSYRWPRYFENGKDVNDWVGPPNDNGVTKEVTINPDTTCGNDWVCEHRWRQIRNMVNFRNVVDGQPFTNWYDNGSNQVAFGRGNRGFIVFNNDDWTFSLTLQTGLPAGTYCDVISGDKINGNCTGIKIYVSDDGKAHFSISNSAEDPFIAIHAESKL
Summary of the method: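 Enzyme at 0.5 mg/mL in […] pH 6.9, preincubated 10 min at 25 °C with test sample (100, 200, 400, 800, 1000 µg/mL). Then 1% starch in 0.02 M sodium phosphate pH 6.9 added, 10 min at 25 °C.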

[2] = Inhibition of rat intestinal alpha-glucosidase using p-nitrophenyl-alpha-D-glucopyranoside as substrate preincubated for 5 mins followed by substrate addition and measured after 5 mins by spectrophotometric analysis
Summary of the method: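 Enzyme source: rat intestinal acetone powder in saline (100:1 w/v), sonicated and centrifuged; supernatant used. Samples (5 mg/mL in DMSO) in 100 mM phosphate buffer pH 6.8, incubated 5 min with enzyme. Then 5 mM p-nitrophenyl-α-D-glucopyranoside added, and p-nitrophenol read at 405 nm after 5 min. Blanks had buffer in place of substrate, controls had DMSO. Inhibition computed from control and sample absorbance.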

[3] = species on record: Homo sapiens; assay: Uncompetitive inhibition of alpha-glucosidase (unknown origin) assessed as Km using varying levels of para-nitrophenyl-R-D-maltoside as substrate incubated for 30 mins by Lineweaver-Burk plot analysis
Summary of the method: (§1)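 Enzyme at 0.2 mg/mL per well in deionized water with PIPES pH 7.0. Inhibitor at 0.0625–0.4 mM (0.0625, 0.125, 0.3, 0.4), substrate p-nitrophenyl-R-D-maltoside at 0.1, 0.2, 0.4, 0.8 and 1.0 mM. Incubated 30 min at 25 °C with readings at 1-min intervals on a plate reader. Km and Vmax derived by enzyme-kinetic graph fitting.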

[4] = species on record: Homo sapiens; assay: Uncompetitive inhibition of alpha-glucosidase (unknown origin) assessed as Vmax using varying levels of para-nitrophenyl-R-D-maltoside as substrate incubated for 30 mins by Lineweaver-Burk plot analysis; summary of the method: as §1
[5] = test system: Nc1ncccc1/C=N/n1cnnc1; assay: (§2) Mixed type inhibition of alpha-amylase (unknown origin) assessed as Km using varying level of para-nitrophenyl-R-D-maltoside as substrate incubated for 30 mins by Lineweaver-Burk plot analysis; details: Homo sapiens
Summary of the method: (§3)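 Kinetics run with inhibitor at 0.0625, 0.125, 0.3 and 0.4 mM and p-nitrophenyl-R-D-maltoside at 0.1, 0.2, 0.4, 0.8 and 1.0 mM. Enzyme at 0.2 mg/mL per well in deionized water, PIPES buffer pH 7.0, 30 min at 25 °C, absorbance on a plate reader. Vmax and Km obtained by enzyme-kinetic graph fitting.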

[6] = test system: COc1cc(/C=N/n2cnnc2)ccc1F; assay: as §2; details: Homo sapiens; summary of the method: as §3
[7] = test system: COc1ccc(/C=N/n2cnnc2)c(F)c1; assay: as §2; details: Homo sapiens; summary of the method: as §3
[8] = test system: C(=N/n1cnnc1)\c1cc2ccccc2[nH]1; assay: as §2; details: Homo sapiens; summary of the method: as §3
[9] = test system: Oc1ccc(/C=N/n2cnnc2)cc1Br; assay: as §2; details: Homo sapiens; summary of the method: as §3
[10] = test system: Oc1ccc(/C=N/n2cnnc2)cc1; assay: as §2; details: Homo sapiens; summary of the method: as §3
[11] = test system: O=[N+]([O-])c1ccc(/C=N/n2cnnc2)cc1; assay: as §2; details: Homo sapiens; summary of the method: as §3
[12] = test system: O=[N+]([O-])c1cc(O)cc(/C=N/n2cnnc2)c1; assay: as §2; details: Homo sapiens; summary of the method: as §3
[13] = test system: Clc1ccc(/C=N/n2cnnc2)c(Cl)c1; assay: as §2; details: Homo sapiens; summary of the method: as §3
[14] = test system: COc1cc(/C=N/n2cnnc2)cc(OC)c1Br; assay: as §2; details: Homo sapiens; summary of the method: as §3
[15] = test system: Nc1ncccc1/C=N/n1cnnc1; assay: (§4) Mixed type inhibition of alpha-amylase (unknown origin) assessed as Vmax using varying levels of para-nitrophenyl-R-D-maltoside as substrate incubated for 30 mins by Lineweaver-Burk plot analysis; details: Homo sapiens; summary of the method: as §3
[16] = test system: COc1cc(/C=N/n2cnnc2)ccc1F; assay: as §4; details: Homo sapiens; summary of the method: as §3
[17] = test system: COc1ccc(/C=N/n2cnnc2)c(F)c1; assay: as §4; details: Homo sapiens; summary of the method: as §3
[18] = test system: C(=N/n1cnnc1)\c1cc2ccccc2[nH]1; assay: as §4; details: Homo sapiens; summary of the method: as §3
[19] = test system: Oc1ccc(/C=N/n2cnnc2)cc1Br; assay: as §4; details: Homo sapiens; summary of the method: as §3
[20] = test system: Oc1ccc(/C=N/n2cnnc2)cc1; assay: as §4; details: Homo sapiens; summary of the method: as §3
[21] = test system: O=[N+]([O-])c1ccc(/C=N/n2cnnc2)cc1; assay: as §4; details: Homo sapiens; summary of the method: as §3
[22] = test system: O=[N+]([O-])c1cc(O)cc(/C=N/n2cnnc2)c1; assay: as §4; details: Homo sapiens; summary of the method: as §3
[23] = test system: Clc1ccc(/C=N/n2cnnc2)c(Cl)c1; assay: as §4; details: Homo sapiens; summary of the method: as §3
[24] = test system: COc1cc(/C=N/n2cnnc2)cc(OC)c1Br; assay: as §4; details: Homo sapiens; summary of the method: as §3

Compound	IC50 [1]	IC50 [2]	further results
COc1cc(/C=N/n2cnnc2)cc(OC)c1Br	2.25 µM	2.52 µM	Km [3]: 700 µM; Vmax [4]: 690 µM/min
CC(C)(C)c1cc(/C=N/n2cnnc2)c(C(C)(C)C)cc1O	6.23 µM	6.34 µM	
COc1cc(/C=N/n2cnnc2)cc(OC)c1O	3.31 µM	3.27 µM	
COc1ccc(Br)c(/C=N/n2cnnc2)c1O	5.25 µM	5.52 µM	
Oc1ccc(/C=N/n2cnnc2)c(O)c1O	5.92 µM	5.74 µM	
C(=N\n1cnnc1)/c1cc2ccc3cccc4ccc(c1)c2c34	6.41 µM	6.3 µM	
C(=N\n1cnnc1)/c1ccc(OCc2ccccc2)cc1	5.04 µM	5.44 µM	
COc1cc(/C=N/n2cnnc2)cc(OC)c1OC	5.12 µM	5.46 µM	
C[C@H]1O[C@H](O[C@H]2[C@H](O)[C@@H](O)[C@@H](O[C@H]3[C@H](O)[C@@H](O)C(O)O[C@@H]3CO)O[C@@H]2CO)[C@H](O)[C@@H](O)[C@@H]1N[C@H]1C=C(CO)[C@@H](O)[C@H](O)[C@H]1O (some centres not stated) [ACARBOSE]		1.99 µM	
COc1ccc(/C=N/n2cnnc2)cc1OCc1ccccc1	6.23 µM	6.54 µM	
COc1ccc(/C=N/n2cnnc2)c(OC)c1	4.37 µM	4.28 µM	
COc1ccc(Br)cc1/C=N/n1cnnc1	3.3 µM	3.46 µM	
COc1ccc(/C=N/n2cnnc2)c(F)c1	2.9 µM	2.33 µM	Km [3]: 500 µM; Vmax [4]: 701 µM/min
COc1cccc(OC)c1/C=N/n1cnnc1	4.37 µM	4.29 µM	
C(=N\n1cnnc1)/c1c2ccccc2cc2ccccc12	5.27 µM	5.41 µM	
Alpha amylase (Homo sapiens) (from UniProt P0DUB6)			Km [5]: 1000 µM; Km [6]: 1300 µM; Km [7]: 1300 µM; Km [8]: 1500 µM; Km [9]: 1200 µM; Km [10]: 1300 µM; Km [11]: 900 µM; Km [12]: 1300 µM; Km [13]: 1200 µM; Km [14]: 1300 µM; Vmax [15]: 213 µM/min; Vmax [16]: 241 µM/min; Vmax [17]: 238 µM/min; Vmax [18]: 256 µM/min; Vmax [19]: 221 µM/min; Vmax [20]: 237 µM/min; Vmax [21]: 207 µM/min; Vmax [22]: 232 µM/min; Vmax [23]: 221 µM/min; Vmax [24]: 242 µM/min

Continued, in another order:

IC50 [1]	IC50 [2]	Compound	further results
2.33 µM	2.27 µM	COc1cc(/C=N/n2cnnc2)ccc1F	Km [3]: 500 µM; Vmax [4]: 697 µM/min
5.22 µM	5.47 µM	CCOc1cc(/C=N/n2cnnc2)ccc1OC	
2.36 µM	2.47 µM	O=[N+]([O-])c1ccc(/C=N/n2cnnc2)cc1	Km [3]: 500 µM; Vmax [4]: 680 µM/min
2.18 µM	2.49 µM	Clc1ccc(/C=N/n2cnnc2)c(Cl)c1	Km [3]: 500 µM; Vmax [4]: 685 µM/min
6.44 µM	6.37 µM	CC(C)(C)c1ccc(/C=N/n2cnnc2)cc1	
2.27 µM	2.37 µM	Oc1ccc(/C=N/n2cnnc2)cc1Br	Km [3]: 400 µM; Vmax [4]: 698 µM/min
5.24 µM	5.36 µM	CCOc1ccc(/C=N/n2cnnc2)cc1OC	
4.46 µM	4.37 µM	O=[N+]([O-])c1ccc(Cl)c(/C=N/n2cnnc2)c1	
5.95 µM	5.44 µM	Oc1ccc(/C=N/n2cnnc2)c(O)c1	
2.01 µM	2.09 µM	C(=N\n1cnnc1)/c1cc2ccccc2[nH]1	Km [3]: 300 µM; Vmax [4]: 703 µM/min
4.34 µM	4.27 µM	Cc1ccc(/C=N/n2cnnc2)c(C)c1	
5.97 µM	5.37 µM	O=[N+]([O-])c1cccc(/C=N/n2cnnc2)c1	
5.27 µM	5.37 µM	Oc1ccc(O)c(/C=N/n2cnnc2)c1	
2.99 µM	2.62 µM	Oc1ccc(/C=N/n2cnnc2)cc1	Km [3]: 400 µM; Vmax [4]: 701 µM/min
2.28 µM	2.44 µM	Nc1ncccc1/C=N/n1cnnc1	Km [3]: 500 µM; Vmax [4]: 685 µM/min
5.94 µM	5.3 µM	COc1cc(/C=N/n2cnnc2)ccc1O	
2.41 µM	2.31 µM	O=[N+]([O-])c1cc(O)cc(/C=N/n2cnnc2)c1	Km [3]: 500 µM; Vmax [4]: 695 µM/min
5.69 µM	5.44 µM	Oc1ccc(/C=N/n2cnnc2)cc1O	
4.36 µM	4.28 µM	Clc1ccc(/C=N/n2cnnc2)cc1	

Source: ChEMBL document CHEMBL4622848, “Syntheses, in vitro α-amylase and α-glucosidase dual inhibitory activities of 4-amino-1,2,4-triazole derivatives their molecular docking and kinetic studies” (Bioorg Med Chem, 2020)
